In brackets after ≈: the same amount, converted by molar mass.
Experiments:
Mus musculus [1] = test: Concentration of 9-[4-Hydroxy-3-(hydroxymethyl)but-1-yl)guanine in blood of mice after 0.25 hours upon oral administration; type: functional, organism-based
Procedure, shortened: (§1)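 Female Balb/c mice (20 g), food withheld 18 h, got one oral gavage dose of 0.2 mmol/kg in 0.1 mL 1% (carboxymethyl)cellulose. Blood was drawn by heparinized cardiac puncture at 0.25, 1 and 3 h, with three mice pooled per time point. It was treated with an equal volume of 16% TCA, centrifuged and NaHCO3-neutralized. The guanine analyte was measured by C18 HPLC at 254 nm in duplicate.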

Mus musculus [2] = test: Concentration of 9-[4-Hydroxy-3-(hydroxymethyl)but-1-yl)guanine in blood of mice after 3 hours upon oral administration; type: functional, organism-based; procedure, shortened: as §1
Mus musculus [3] = test: Concentration of 9-[4-Hydroxy-3-(hydroxymethyl)but-1-yl)guanine in blood of mice after 1 hour upon oral administration; type: functional, organism-based; procedure, shortened: as §1
Mus musculus [4] = test: Concentration of 2-Amino-9-(4-hydroxy-3-hydroxymethyl)but-1-yl)purine in blood of mice after 0.25 hours upon oral administration; type: functional, organism-based
Procedure, shortened: (§2)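 Single oral gavage dose of 0.2 mmol/kg in 0.1 mL 1% (carboxymethyl)cellulose to female Balb/c mice (20 g), fasted 18 h. Heparinized cardiac-puncture blood was taken at 0.25, 1 and 3 h, pooled equally from three mice per time point, and deproteinized with an equal volume of 16% TCA. Supernatant was neutralized with NaHCO3 and run on C18 HPLC in duplicate in 5 mM KH2PO4. The 2-aminopurine was read at 310 nm; detection limit 1 μM.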

Mus musculus [5] = test: Concentration of 2-Amino-9-(4-hydroxy-3-hydroxymethyl)but-1-yl)purine in blood of mice after 1 hour upon oral administration; type: functional, organism-based; procedure, shortened: as §2
Mus musculus [6] = test: Concentration of 2-Amino-9-(4-hydroxy-3-hydroxymethyl)but-1-yl)purine in blood of mice after 3 hours upon oral administration; type: functional, organism-based; procedure, shortened: as §2
[7] = Aqueous solubility at 25 degrees Centigrade; type: physicochemical; settings: water; read-out: S
Mus musculus [8] = test: Concentration of 2-Amino-9-(4-hydroxy-3-hydroxymethyl)but-1-yl)purine in blood of mice after 1 hours upon oral administration; type: functional, organism-based; procedure, shortened: as §2
Mus musculus [9] = test: Concentration of 9-[4-Hydroxy-3-(hydroxymethyl)but-1-yl)guanine in blood of mice after 3 hour upon oral administration; type: functional, organism-based; procedure, shortened: as §1
[10] = Solubility in water; type: physicochemical; settings: read-out: S

| SMILES | Concentration (Mus musculus [1]) | Concentration (Mus musculus [2]) | Concentration (Mus musculus [3]) | Concentration (Mus musculus [4]) | Concentration (Mus musculus [5]) | Concentration (Mus musculus [6]) | solubility [7] | Concentration (Mus musculus [8]) | Concentration (Mus musculus [9]) | solubility [10] |
| --- | --- | --- | --- | --- | --- | --- | --- | --- | --- | --- |
| CC(C)Oc1nc(N)nc2c1ncn2CCC(CO)CO | 9.2 µM | < 0.5 µM | 3.8 µM | 43 µM | 12 µM | 1 µM |  |  |  |  |
| CCCC(=O)OCC(CO)CCn1cnc2cnc(N)nc21 (stereo unspecified) | 64 µM | 2 µM | 28 µM | 57 µM | 7 µM | < 1 µM |  |  |  |  |
| Nc1ncc2ncn(CCC(CO)COC(=O)c3ccccc3)c2n1 (stereo unspecified) | 63 µM | 1.1 µM | 26 µM | 71 µM | 8 µM | < 1 µM |  |  |  |  |
| CCC(=O)OCC(CCn1cnc2cnc(N)nc21)COC(=O)CC | 79 µM | 2.1 µM | 26 µM | 92 µM | 9 µM | < 1 µM | 19 mg/mL (≈ 54.4 mM) |  |  |  |
| Nc1ncc2ncn(CCC3COP(=O)(O)OC3)c2n1 (stereo unspecified) | 1 µM | 2.6 µM | 1 µM | < 1 µM | < 1 µM | < 1 µM |  |  |  |  |
| CC1(C)OCC(CCn2cnc3cnc(N)nc32)CO1 | 33 µM | 3.2 µM | 11 µM | 33 µM |  | 1 µM |  | 4 µM |  |  |
| Nc1nc(O)c2ncn(CCC(CO)CO)c2n1 | 4.9 µM | 1.1 µM | 4 µM |  |  |  |  |  |  |  |
| CC(=O)OCC(CCn1cnc2c(O)nc(N)nc21)COC(C)=O |  |  |  |  |  |  | 6.7 mg/mL (≈ 19.9 mM) |  |  |  |
| CC(=O)OCC(CO)CCn1cnc2cnc(N)nc21 (stereo unspecified) | 51 µM | 1.2 µM | 20 µM | 38 µM | 3 µM | < 1 µM |  |  |  |  |
| Nc1nc(OCc2ccccc2)c2ncn(CCC(CO)CO)c2n1 | 1.8 µM | 0.5 µM | 2.1 µM | 3 µM | 2 µM | < 1 µM |  |  |  |  |
| Nc1ncc2ncn(CCC(CO)CO)c2n1 [6-DEOXY PENCICLOVIR] | 16 µM | 3.2 µM | 13 µM | 8 µM | 4 µM | 1 µM | 120 mg/mL (≈ 506 mM) |  |  |  |
| CCC(=O)OCC(CCn1cnc2c(O)nc(N)nc21)COC(=O)CC |  |  |  |  |  |  | 1.2 mg/mL (≈ 3.28 mM) |  |  |  |
| Nc1ncc2ncn(CCC(CO)COP(=O)(O)O)c2n1 (stereo unspecified) | 8.7 µM |  | 17 µM | 4 µM |  | 1 µM |  | 8 µM | 5.2 µM |  |
| Nc1nc(Oc2ccccc2)c2ncn(CCC(CO)CO)c2n1 | < 0.5 µM | < 0.5 µM | < 0.5 µM | 8 µM | 7 µM | < 1 µM |  |  |  |  |
| COc1nc(N)nc2c1ncn2CCC(CO)CO | 0.6 µM | < 0.5 µM | 0.9 µM | 8 µM | 7 µM | 2 µM |  |  |  |  |
| CCOc1nc(N)nc2c1ncn2CCC(CO)CO | 6.8 µM | 0.9 µM | 8 µM | 25 µM | 11 µM | < 1 µM |  |  |  |  |
| Nc1nc2c(ncn2CCC(CO)CO)c(=O)[nH]1 [PENCICLOVIR] |  |  |  |  |  |  | 3 mg/mL (≈ 11.8 mM) |  |  |  |
| CCCCOc1nc(N)nc2c1ncn2CCC(CO)CO | 5.7 µM | < 0.5 µM | 5.2 µM | 19 µM | 11 µM | 1 µM |  |  |  |  |
| COC(=O)OCC(CO)CCn1cnc2cnc(N)nc21 (stereo unspecified) | 54 µM | 2.6 µM | 22 µM | 55 µM | 4 µM | < 1 µM |  |  |  |  |
| CC(=O)OCC(CCn1cnc2cnc(N)nc21)COC(C)=O [FAMCICLOVIR] | 74 µM | 1.1 µM | 17 µM | 69 µM | 3 µM | < 1 µM | > 300 mg/mL |  |  | 20 mg/mL (≈ 62.2 mM) |

From ChEMBL document CHEMBL1124547, “Prodrugs of the selective antiherpesvirus agent 9-[4-hydroxy-3-(hydroxymethyl)but-1-yl]guanine (BRL 39123) with improved gastrointestinal absorption properties” (J Med Chem, 1989)
